Columns and labels:
Details in all cases: stereoisomer not certain
UniProt Q9WVD9 = molecular target: UniProt Q9WVD9
Summary of the method: (§1)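 Transient luciferase assays in mammalian cell lines were common, though methods varied by source. The values come from published papers and their supplementary material, with extra details from the original authors when needed. Responsive refers to a measured signal the original authors judged statistically different from baseline, and non-responsive (inactive) to the remainder.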

UniProt Q9WVN5 = molecular target: T1, UniProt Q9WVN5
T1 sequence (whole entry): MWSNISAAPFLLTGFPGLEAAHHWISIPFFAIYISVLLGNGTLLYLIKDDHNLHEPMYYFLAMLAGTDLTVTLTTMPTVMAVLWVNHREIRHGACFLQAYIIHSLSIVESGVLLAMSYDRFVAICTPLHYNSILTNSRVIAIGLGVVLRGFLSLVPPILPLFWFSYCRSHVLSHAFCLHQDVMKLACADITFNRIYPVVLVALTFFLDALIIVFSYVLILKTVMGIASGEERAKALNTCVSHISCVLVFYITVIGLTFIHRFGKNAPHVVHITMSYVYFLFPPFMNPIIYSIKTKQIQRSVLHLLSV
Summary of the method: as §1

UniProt Q9WVD7 = molecular target: UniProt Q9WVD7
Sequence of UniProt Q9WVD7 (Q9WVD7 as listed by the source): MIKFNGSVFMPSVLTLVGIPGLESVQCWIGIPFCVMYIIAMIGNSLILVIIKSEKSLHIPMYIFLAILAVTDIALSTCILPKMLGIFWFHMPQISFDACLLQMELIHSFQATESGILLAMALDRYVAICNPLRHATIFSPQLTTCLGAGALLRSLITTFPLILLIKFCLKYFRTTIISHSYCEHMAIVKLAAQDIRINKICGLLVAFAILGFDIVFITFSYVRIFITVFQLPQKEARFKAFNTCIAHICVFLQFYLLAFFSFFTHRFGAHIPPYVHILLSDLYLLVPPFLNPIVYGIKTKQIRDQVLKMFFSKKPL
Summary of the method: as §1
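Note: active if original authors judged signal statistically different from baseline.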

Sequence of UniProt Q9WVD9 (Q9WVD9 as listed by the source): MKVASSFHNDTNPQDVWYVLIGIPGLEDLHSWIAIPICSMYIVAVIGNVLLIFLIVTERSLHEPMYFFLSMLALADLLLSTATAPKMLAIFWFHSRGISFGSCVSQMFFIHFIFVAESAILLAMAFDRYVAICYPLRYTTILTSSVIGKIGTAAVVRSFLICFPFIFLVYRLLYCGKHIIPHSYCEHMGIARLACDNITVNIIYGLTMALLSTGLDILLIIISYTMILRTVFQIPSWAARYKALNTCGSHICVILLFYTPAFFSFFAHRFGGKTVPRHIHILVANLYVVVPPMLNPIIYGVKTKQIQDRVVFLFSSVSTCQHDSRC

With `O=c1cc(O)c2ccccc2o1` the “odorant receptor agonist call” value (UniProt Q9WVD9) was “inactive” and the “odorant receptor agonist call” value (UniProt Q9WVN5) was “inactive”.
For `O=C(O)CCCCCCCBr`, the “odorant receptor agonist call” value (UniProt Q9WVD7) was “active”.
`CCC1CCC(=O)O1` (centres undefined) was tested, and the “odorant receptor agonist call” value (UniProt Q9WVD9) was “inactive” and the “odorant receptor agonist call” value (UniProt Q9WVN5) was “inactive”.
`C=CCc1ccccc1` was tested, and the “odorant receptor agonist call” value (UniProt Q9WVD9) was “inactive” and the “odorant receptor agonist call” value (UniProt Q9WVN5) was “inactive”.
In the case of `C=CCOC(=O)Cc1ccccc1`, the “odorant receptor agonist call” value (UniProt Q9WVD9) is reported as “inactive” and the “odorant receptor agonist call” value (UniProt Q9WVN5) is reported as “active”.

— the M2OR odorant receptor database
